# Source: PubChem (several laboratories)
# Runt-CBFb FRET: inhibitors of human RUNX1 Runt domain binding to CBFb; Q01196+Q13951; Cerulean-Runt/Venus-CBFb FRET ratio 530/480, 1 h; inhibition, % at 20 µM; actives 0.46% (n = 220,000); AID 1496;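 active means inhibition over about 50% at 20 µM in the single-dose screen, limit read from the data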;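 further: 0% = DMSO wells and 100% = excess unlabeled CBFb competitor control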
#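 Assay system: Cerulean-tagged RUNX1 Runt domain (FRET donor) fusion protein / Amount: 100 nM each of Venus-CBFb and Cerulean-Runt domain / Medium: Tris buffer pH 7.5 with salts and BSA / Also added: Venus-CBFb 100 nM / Schedule: 1 h complex formation plus 1 h compound treatment, room temperature / Signal: FRET fluorescence / Read-out: loss of energy transfer signal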
# RanGTP-Imp inh: disruptors of Ran-importin-beta complex formation – biochemical, FRET, CFP-Ran, YFP-importin-beta, homogeneous, primary screen. inhibition, % (concentration not given with the values). AID 2216. cell-free CFP-Ran/YFP-importin-beta FRET ratio. actives 1.1% (n = 300,000);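 active means more than half of the replicate wells show a fall in the fluorescence ratio signal beyond about 16%, limit read from the data, passing the limit was not always enough; inconclusive means exactly half of the replicate wells pass the set limit; inactive means fewer than half of replicates pass the limit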;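 further: 0% = DMSO wells and 100% = Ran loaded with GDP instead of GTP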
# Wee1 stabilizer: inhibitors of human Wee1 degradation; P30291; HeLa Luc-Wee1K328M stability, luciferase luminescence; 100% = proteasome inhibitor MG132 effect; reporter increase, % at 5 µM; actives 1.2% (n = 220,000); AID 1321;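 active means activation above the mean of all tested compounds plus 3 SD, set per screening run, cut at about 8.8% in these data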;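 further: cells exposed to compound for 20 h before luminescence read; 0% = DMSO alone and 100% = MG132 at 30 µM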
# Target sequence (P30291 whole entry K328M): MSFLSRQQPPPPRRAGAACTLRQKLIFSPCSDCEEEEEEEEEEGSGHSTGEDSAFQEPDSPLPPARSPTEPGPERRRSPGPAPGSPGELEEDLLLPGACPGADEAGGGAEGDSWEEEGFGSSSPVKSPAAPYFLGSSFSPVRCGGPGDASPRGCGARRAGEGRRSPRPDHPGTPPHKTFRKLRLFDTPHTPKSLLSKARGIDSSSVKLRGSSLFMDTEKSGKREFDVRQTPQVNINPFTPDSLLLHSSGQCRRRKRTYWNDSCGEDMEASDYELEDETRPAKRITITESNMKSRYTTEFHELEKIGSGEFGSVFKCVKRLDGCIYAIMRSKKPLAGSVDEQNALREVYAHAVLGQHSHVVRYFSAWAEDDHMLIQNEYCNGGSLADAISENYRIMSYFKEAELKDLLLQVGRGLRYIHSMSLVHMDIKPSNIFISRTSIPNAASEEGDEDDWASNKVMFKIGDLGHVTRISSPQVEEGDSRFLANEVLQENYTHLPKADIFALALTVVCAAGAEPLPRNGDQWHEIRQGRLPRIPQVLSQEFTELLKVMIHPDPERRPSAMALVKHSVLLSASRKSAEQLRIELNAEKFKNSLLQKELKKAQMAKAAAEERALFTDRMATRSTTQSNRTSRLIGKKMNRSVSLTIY
# AI-2 QS modul: Vibrio harveyi AI-2 quorum sensing modulation; Vibrio harveyi JMH597 AI-2 luminescence/OD600 ratio, 9 h; hits give low values; strain lacks LuxN and CqsS sensors; 0 = neutral-control median; activity change, % at 7.5 µM; actives 0.4% (n = 300,000); in the data active means activity change below about -75%, passing the limit was not always enough; inconclusive means no clear call, values can overlap the other calls;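 further: luminescence divided by OD600 gain over 9 h not by final OD600 alone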
# proKLK7 act: proKLK7 (human) activation, primary screen; P49862; purified proKLK7, EDANS-DABCYL substrate fluorescence; 100% is mature enzyme control, 0% vehicle; activation, % at 7 µM; actives 0.9% (n = 370,000); AID 652039;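 active means activation above the mean of all tested compounds plus 3 SD, computed per campaign excluding outliers beyond control limits, cut at about 13% in these data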
# Runt-SMMHC FRET: blocks binding of human RUNX1 Runt domain to CBFb-SMMHC | Q01196+Q13951 | Cerulean-Runt/Venus-CBFb-SMMHC FRET ratio 530/480, 1 h | inhibition, % at 20 µM | actives 0.74% (n = 220,000) | AID 1434;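 active means mean inhibition across duplicate retests at 20 µM reaching about 50%, limit read from the data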;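 further: 0% = DMSO wells and 100% = wells with excess untagged CBFb-SMMHC; inhibitors lower the FRET ratio by blocking Runt binding to CBFb-SMMHC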
# JMH597 growth: retest: inhibitors of Vibrio harveyi JMH597 growth; shares compounds with AI-2 QS modul; OD600 absorbance, 9 h; lacks LuxN and CqsS sensors; growth inhibition, % at 7.5 µM; actives 1% (n = 750); AID 2726;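 active means every replicate shows growth inhibition above 50%; inconclusive means at least half, but not all, replicates pass that cutoff; inactive means fewer than half of replicates pass it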
# BB721 lum counter: retest counter-screen: BB721 constitutive quorum sensing luminescence decrease. shares compounds with AI-2 QS modul. Vibrio harveyi BB721 luminescence, 9 h. inhibition, % at 7.5 µM. actives 95% (n = 750);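 active means inhibition above about 80% in every replicate, not just on average, limit read from the data; inconclusive means at least half of replicates past the limit, but not all; inactive means fewer than half of replicates past the limit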
# BB721 growth rt: retest: blocks Vibrio harveyi BB721 growth. shares compounds with AI-2 QS modul. OD600 absorbance, 9 h. growth inhibition, % at 7.5 µM. actives 3% (n = 750);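 active means every replicate shows growth inhibition above 50%; inconclusive means at least half but not all replicates above 50% inhibition; inactive means under half of replicates above 50% inhibition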
# AI-2 QS JMH597: Vibrio harveyi AI-2 signaling luminescence modulation – JMH597 strain, confirmation. AID 2736. Vibrio harveyi JMH597 AI-2 quorum sensing luminescence, 9 h; luxN and CqsS knockout, AI-2 only. shares compounds with AI-2 QS modul. actives 97% (n = 750). inhibition, % at 7.5 µM;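 active means every replicate shows more than 75% inhibition of signal versus neutral control wells; inconclusive means half to three quarters of replicates exceed 75% inhibition; inactive means fewer than half of replicates exceed 75% inhibition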
# YIC FRET counter: counter-screen: alters YIC FRET probe signal; shares compounds with RanGTP-Imp inh; Purified YIC probe, intramolecular FRET ratio YFP/CFP; IC50, µM; actives 40% (n = 1,000); AID 435026;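 active means fitted half-maximal inhibitory concentration no more than tenfold above the top dose tested; inconclusive means flat fit with 30 to 70% activity, or poor fit; inactive means half-maximal concentration beyond tenfold above the top dose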
# * hit, by the source's call; ? = inconclusive; nt = no result given. A selection: hits, their analogues and other compounds. The true share with any hit is near 2.9%.
SMILES,Runt-CBFb FRET,RanGTP-Imp inh,Wee1 stabilizer,AI-2 QS modul,proKLK7 act,Runt-SMMHC FRET,JMH597 growth,BB721 lum counter,BB721 growth rt,AI-2 QS JMH597,others
CN(c1ccccc1)S(=O)(=O)c1nnc(NC(=O)c2ccco2)s1,nt,4,nt,4,0,nt,nt,nt,nt,nt,
O=C(CN1C(=O)c2ccccc2S1(=O)=O)Nc1ccc(S(=O)(=O)N2CCCCC2)cc1,0,7,9.1*,-85*,1,0,42,96*,39,98*,
CCn1c(/C=C/c2ccccc2)nc2ccccc21,-4,4,-2,7,12,1,nt,nt,nt,nt,
Cc1ccccc1NCCC(=O)Nc1ccc(Cl)cc1,nt,-1,nt,-84*,0,nt,4,97*,-1,97*,
CCC(=O)Nc1ccc(N/C(N)=N/c2nc(C)cc(C)n2)cc1,2,17*,-1,15,0,2,nt,nt,nt,nt,YIC FRET counter=>50
CC(=O)Nc1ccc(S(=O)(=O)NCc2nc(-c3cccc(C)c3)no2)cc1,nt,15*,nt,55,-1,nt,nt,nt,nt,nt,YIC FRET counter=39*
Cc1cc(C)c2[nH]c(C(=O)Nc3ccc(F)cc3Br)cc2c1,nt,4,nt,26,-1,nt,nt,nt,nt,nt,
CC1C=CCC2C(=O)N(c3ccccc3OC(=O)c3cccs3)C(=O)C12 (configuration not stated),0,22*,3,0,0,-1,nt,nt,nt,nt,YIC FRET counter=>50
COc1ccc(Cc2nnc(NC(=O)CS(=O)(=O)c3ccccc3)s2)cc1OC,nt,0,nt,50,-1,nt,nt,nt,nt,nt,
O=C(NCc1ccc(F)cc1)Nc1cccc(Cl)c1,-33,0,-1,-94*,-1,1,17,98*,24,99*,
O=C(COc1ccc(F)cc1)NCCN1CCCC1,nt,-4,nt,8,0,nt,nt,nt,nt,nt,
CCOc1ccc(NC(=O)CCCc2cc(-c3ccc(OCC)cc3)on2)cc1,0,0,-1,17,1,-5,nt,nt,nt,nt,
N/C(=N\OC(=O)CCc1ccccc1)c1ccccc1Cl,0,2,-2,-85*,0,-3,9,92*,4,92*,
COc1ccccc1C1CC(c2ccc(Cl)cc2)Nc2nc(N)nn21 (configuration not stated),-1,18*,2,13,0,4,nt,nt,nt,nt,YIC FRET counter=>50
COc1cc(/C=C(\C#N)C(=O)NC(C)C)ccc1OCc1ccc(C(=O)O)cc1,-2,-3,3,9,0,3,nt,nt,nt,nt,
CCN=C1NC(c2ccc(C(F)(F)F)cc2)C(C(=O)OC)=C(C)N1Cc1ccccc1C(F)(F)F (configuration not stated),nt,nt,nt,nt,0,nt,nt,nt,nt,nt,
O=C(/C=C/Sc1ccccc1)c1ccccc1,1,-2,1,-92*,0,-3,10,98*,47,98*,
Cc1ccc(Cl)cc1N1CCN(S(=O)(=O)c2cnc[nH]2)CC1,0,3,-1,26,1,-1,nt,nt,nt,nt,
Cc1cccc(CSc2cn(CC(=O)N3CCOCC3)c3ccccc23)c1,-5,?,2,8,0,-1,nt,nt,nt,nt,
Cc1cc(Oc2cccnc2)ccc1NC(=O)Cc1c(C)[nH]c2ccccc12,nt,nt,nt,nt,0,nt,nt,nt,nt,nt,
Cc1ccccc1NC(=O)/C(C#N)=C\c1cn(CC(=O)O)c2ccccc12,nt,20*,4,10,0,nt,nt,nt,nt,nt,YIC FRET counter=51*
COC(=O)C1=C(C)N(C)C(=NCc2ccc3c(c2)OCO3)NC1c1ccc(F)cc1 (configuration not stated),nt,nt,nt,nt,-1,nt,nt,nt,nt,nt,
C/C(=N\OCC(=O)OCC(=O)NC(=O)c1ccccc1)c1ccc2c(c1)OCO2,nt,17*,nt,23,0,nt,nt,nt,nt,nt,YIC FRET counter=>50
Cn1c(=O)c2c(ncn2Cc2ccccc2)n(C)c1=O,0,-4,-1,7,0,1,nt,nt,nt,nt,
O=C(Nc1ccc2nsnc2c1)C1CC1,2,?,-3,29,8,-1,nt,nt,nt,nt,
SMILES,Runt-CBFb FRET,RanGTP-Imp inh,Wee1 stabilizer,AI-2 QS modul,proKLK7 act,Runt-SMMHC FRET,JMH597 growth,BB721 lum counter,BB721 growth rt,AI-2 QS JMH597,others
CC(C)c1cc(N2CCN(C(=O)c3ccco3)CC2)n2c(nc3ccccc32)c1C#N,25,?,-2,18,2,nt,nt,nt,nt,nt,YIC FRET counter=16*
COc1ccccc1S(=O)Cc1ccc(C(=O)O)o1 (configuration not stated),nt,20*,2,-9,-1,3,nt,nt,nt,nt,YIC FRET counter=>50
Clc1ccc(-c2nnc(CCc3ccccc3)o2)c(Cl)c1,-6,?,3,-90*,0,-2,19,97*,22,98*,
CCc1nnc(NC(=O)CSc2ccc(-c3ccc(F)cc3)nn2)s1,0,?,-3,-93*,nt,0,-23,90*,-10,93*,
COCc1[nH]nc2c1C(c1ccc(C)cc1)N(Cc1ccccc1)C2=O (configuration not stated),nt,nt,nt,nt,0,nt,nt,nt,nt,nt,
O=C(COn1nnc2ccc(Cl)cc21)NCc1ccccc1,-1,-4,-2,-89*,0,4,4,96*,-5,97*,
Cc1cccc(OCC(=O)Nc2nnc(S(=O)(=O)N3CCCCCC3)s2)c1,nt,-2,nt,24,0,nt,nt,nt,nt,nt,
CCOC(=O)C1CCCN(S(=O)(=O)c2cccs2)C1 (configuration not stated),1,-5,5,?,-1,-4,17,99*,-18,100*,
Cc1cc2oc(=O)cc(CN3CCN(c4ccccc4)CC3)c2cc1Cl,nt,nt,nt,nt,1,nt,nt,nt,nt,nt,
COc1ccc(-c2cc(C(=O)O)nc3ccc4ccccc4c23)cc1OC,0,18*,-3,14,3,6,nt,nt,nt,nt,YIC FRET counter=>50
O=C(Nc1ccc(C(F)(F)F)cc1)OC1CC2CC1[C@H]1CCCCN1[C@H]2Cc1ccccc1 (some centres not stated),nt,nt,nt,nt,0,nt,nt,nt,nt,nt,
CSc1cccc(NC(=O)CN2C(=O)c3ccccc3S2(=O)=O)c1,4,5,-2,-86*,0,-2,27,94*,5,96*,
COc1ccccc1OCC(=O)NNc1c2ccccc2nc2ccccc12,21,?,3,nt,7,8,nt,nt,nt,nt,
